High-throughput results as filed in PubChem.
In the library only some 4.6% were active in any assay of this set; here they are far more common.
CHO parental Ca: ATP-evoked calcium signal inhibitors, parental CHO, primary screen, counter-screen for OX1R antagonist project, cell-based, fluorescence, Fluo-8 calcium dye; hit rate 0.63% among 330,000; parental CHO-K1, ATP-induced calcium, Fluo-8 fluorescence; inhibition, % at 5.6 µM; AID 463079, 2010;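 active = inhibition above that plate's mean sample inhibition plus 3 SD, cut at about 26% in these data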;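 note: 0% = ATP-challenged DMSO wells and 100% = DMSO wells without ATP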
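Measured by: calcium-sensitive Fluo-8 fluorescence / Test system: CHO parental line / Controls: ATP-challenged DMSO wells low, unchallenged DMSO wells high / Measure: % inhibition / Compound: single nominal dose of 5.6 µM per compound / Replicates: single well per compound, no replicates / Reagent: ATP as calcium-mobilizing challenge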
OX1R antag-1: OX1R (HCRTR1) antagonists, primary screen, fluorescence, CHO/OX1R cells, Fluo-8 calcium, orexin A; AID 434989, 2010; Fluo-8 calcium fluorescence; inhibition, % at 5 µM; hit rate 0.43% among 330,000; Orexin/Hypocretin receptor type 1 (Homo sapiens), O43613;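 active = inhibition above its plate's threshold, mean inhibition of all tested compounds on the plate plus 3 SD, cut at about 37% in these data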;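 note: 0% = orexin A challenge wells and 100% = SB-334867-A antagonist wells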
GPR7 antagonist: GPR7 receptor antagonists, primary screen, cell-based, fluorescence, single concentration; Neuropeptides B/W receptor type 1 (Homo sapiens), P48145; GPR7-expressing cells, fluorescence antagonist assay; inhibition, % at 4.4 µM; hit rate 1.1% among 290,000; in the data active = inhibition above about 16%, passing the limit was not always enough;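 note: cells stimulated with the agonist NPW; 0% = agonist with vehicle and 100% = vehicle without agonist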
Target sequence (P48145 whole entry, looked up): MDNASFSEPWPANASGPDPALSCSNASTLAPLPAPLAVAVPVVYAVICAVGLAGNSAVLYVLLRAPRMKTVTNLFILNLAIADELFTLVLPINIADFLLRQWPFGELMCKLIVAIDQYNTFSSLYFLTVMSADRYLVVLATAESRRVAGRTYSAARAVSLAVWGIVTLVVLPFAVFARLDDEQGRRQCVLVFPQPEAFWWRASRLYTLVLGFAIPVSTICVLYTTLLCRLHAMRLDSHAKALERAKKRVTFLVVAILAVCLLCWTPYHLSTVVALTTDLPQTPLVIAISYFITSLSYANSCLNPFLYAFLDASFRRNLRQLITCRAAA
TAAR1 agonist: human TAAR1 agonists, primary screen, Fluo-8 calcium fluorescence, CHO RD-HGA16 cells; activation, % at 3 µM; Trace amine-associated receptor 1 (Homo sapiens), Q96RJ0; hit rate 0.99% among 360,000; vehicle wells 0%, saturating PEA agonist 100%;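 active = activation above the mean activation of all test compounds in the run plus 3 SD, cut at about 38% in these data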
Target sequence (Q96RJ0 whole entry, looked up): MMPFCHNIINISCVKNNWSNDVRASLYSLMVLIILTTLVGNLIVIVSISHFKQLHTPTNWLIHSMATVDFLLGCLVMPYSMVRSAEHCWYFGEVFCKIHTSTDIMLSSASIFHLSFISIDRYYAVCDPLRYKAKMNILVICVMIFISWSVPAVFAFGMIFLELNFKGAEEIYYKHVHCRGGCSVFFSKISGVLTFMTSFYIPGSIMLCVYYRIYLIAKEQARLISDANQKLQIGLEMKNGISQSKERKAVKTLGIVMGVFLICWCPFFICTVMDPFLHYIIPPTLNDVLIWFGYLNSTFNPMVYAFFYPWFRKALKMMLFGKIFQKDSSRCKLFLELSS
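test system = CHO RD-HGA16 cells carrying human TAAR1 plus Gα16 | schedule = 17-24 h seeding, 75 min 37 °C dye, 30 min RT | compound dosing = 3 µM single concentration | control set = DMSO and PEA EC100 | replicates = n 1 | signal = Fluo-8 fluorescence, 5 s baseline then 140 s kinetic read | measure = percent activation vs PEA EC100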
TAAR1 antag: human TAAR1 antagonists, primary screen, Fluo-8 calcium fluorescence, CHO RD-HGA16 cells; Trace amine-associated receptor 1 (Homo sapiens), Q96RJ0; antagonist; inhibition, % at 3 µM; hit rate 1.5% among 360,000; AID 624466, 2012;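 active = inhibition above a per-plate cutoff, the mean inhibition of test compounds on that plate plus 3 SD, cut at about 49% in these data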;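 note: 0% = DMSO plus EC80 beta-PEA response and 100% = DMSO alone without agonist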
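Test system – hTAAR1-expressing CHO RD-HGA16 cells, Gα16-coupled · Reagent – β-PEA at EC80 concentration, post-compound challenge · Compound dosing – 3 µM, single point · Timing – 140 s kinetic read after compound, 140 s after agonist · Detection – Fluo-8 intracellular calcium dye fluorescence, real-time kinetic reads · Control set – DMSO and EC80 PEA controls · Repeats – n of 1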
OX1R antag-2: antagonists of human orexin 1 receptor (OX1R); Orexin/Hypocretin receptor type 1 (Homo sapiens), O43613; inhibition, % at 6.6 µM; OX1R-expressing cells, FRET antagonist read-out; AID 485270, 2010; hit rate 1.8% among 330,000; in the data active = inhibition mostly above about 38%, no sharp cut-off; inactive = mostly below about 40%;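 note: 0% = agonist challenge alone and 100% = reference antagonist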
Active calls of the source: *.

Results for O=C1NC[C@H](c2ccccc2)OC(=O)[C@@H](Cc2ccc(F)cc2)CC/C=C/C[C@H]1CC(=O)N(CCO)Cc1ccccc1 ?
CHO parental Ca: -20; OX1R antag-1: 8; TAAR1 agonist: 30; TAAR1 antag: 71*; OX1R antag-2: 18

What do the screens show for `O=C(NC1CCCC1)c1ccc([N+](=O)[O-])s1`?
CHO parental Ca: 4; OX1R antag-1: -33; GPR7 antagonist: -5; TAAR1 agonist: 4; TAAR1 antag: -20; OX1R antag-2: 61*

Results for CCc1c(C(=O)NCCc2ccc(OC)c(OC)c2)[nH]c(C)c1C(C)=O ?
CHO parental Ca: -11; OX1R antag-1: -15; GPR7 antagonist: -9; TAAR1 agonist: 6; TAAR1 antag: 5; OX1R antag-2: 5

What do the screens show for `Cn1c(CC(O)c2nc3ccccc3n2C)nc2ccccc21` (configuration not stated)?
TAAR1 agonist: 2; TAAR1 antag: -4

What do the screens show for `COc1ccc(-c2oc3ncn(CCN4CCOCC4)c(=N)c3c2-c2ccc(OC)cc2)cc1`?
CHO parental Ca: -16; OX1R antag-1: -16; GPR7 antagonist: 1; TAAR1 agonist: 3; TAAR1 antag: 8; OX1R antag-2: 38*

What do the screens show for `O=C(NCc1ccccc1)c1onc(CSc2ccccc2)c1C(=O)NCC1CC1`?
CHO parental Ca: 47*; OX1R antag-1: 47; TAAR1 agonist: 14; TAAR1 antag: 56*; OX1R antag-2: 62

What do the screens show for `COCCCN1C(=O)C(CC(=O)NCCCCc2ccccc2)CC(C(=O)N(C(C)C)C(C)C)=C1C` (configuration not stated)?
TAAR1 agonist: 1; TAAR1 antag: 4

What do the screens show for `CCOc1ccc(N(C)S(=O)(=O)c2cc(-c3cc(C)no3)ccc2CC)cc1`?
CHO parental Ca: 64*; OX1R antag-1: 43*; GPR7 antagonist: 6; TAAR1 agonist: 2; TAAR1 antag: 58*; OX1R antag-2: 17

How did N#C/C(=C\c1ccc(O)c([N+](=O)[O-])c1)c1nc2ccccc2s1 do in these assays?
GPR7 antagonist: 20*; TAAR1 agonist: 5; TAAR1 antag: 29

Results for CCCn1c(CNc2ccc(Br)cc2)nc2ccccc21 ?
CHO parental Ca: 34*; OX1R antag-1: -9; GPR7 antagonist: 6; TAAR1 agonist: -1; TAAR1 antag: -10; OX1R antag-2: 11

What do the screens show for `COc1ccc(N2CCN(C(=O)c3ccc(NS(=O)(=O)c4ccc(F)c(F)c4)cc3)CC2)cc1`?
CHO parental Ca: 40*; OX1R antag-1: 14; GPR7 antagonist: 9; TAAR1 agonist: 5; TAAR1 antag: -5; OX1R antag-2: 15

Results for COC(/C(=N/O)c1ccc(Cl)cc1)c1ccccc1 (configuration not stated) ?
CHO parental Ca: 60*; OX1R antag-1: 13; GPR7 antagonist: -3; TAAR1 agonist: 8; TAAR1 antag: 33; OX1R antag-2: 31

What do the screens show for `COc1cc2ccccc2cc1C(=O)Nc1cc(C)ccn1`?
CHO parental Ca: -24; OX1R antag-1: -15; GPR7 antagonist: -8; TAAR1 agonist: -2; TAAR1 antag: 14; OX1R antag-2: 53*

Results for Nc1c(Cl)ncnc1N/N=C/c1ccc2ccccc2n1 ?
CHO parental Ca: 34; OX1R antag-1: 35; GPR7 antagonist: -5; TAAR1 agonist: 4; TAAR1 antag: 3; OX1R antag-2: 75*

What do the screens show for `CC(C)C(=O)N1CCC1(C)C(=O)Nc1nc2ccccc2[nH]1` (configuration not stated)?
TAAR1 agonist: 2; TAAR1 antag: -19

Results for NC1=C(c2ccccc2)C(=O)NC1=O ?
CHO parental Ca: -15; OX1R antag-1: -15; GPR7 antagonist: 25; TAAR1 agonist: -1; TAAR1 antag: -1; OX1R antag-2: 40*

What do the screens show for `O=C1NC[C@H](c2ccccc2)OC(=O)[C@H](Cc2ccc(F)cc2)CC/C=C/C[C@H]1CC(=O)N(CCO)Cc1ccccc1`?
CHO parental Ca: -17; OX1R antag-1: 5; TAAR1 agonist: 41*; TAAR1 antag: 62*; OX1R antag-2: 39

Results for Brc1ccc(OCc2ccccc2)c(CNCc2ccncc2)c1 ?
CHO parental Ca: -11; OX1R antag-1: -18; GPR7 antagonist: 5; TAAR1 agonist: 14; TAAR1 antag: 70*; OX1R antag-2: 18

What do the screens show for `Cc1ccc(Cn2c(=N)c(C(=O)NC3CCCC3)cc3c(=O)n4ccccc4nc32)cc1`?
CHO parental Ca: -1; OX1R antag-1: -8; GPR7 antagonist: 0; OX1R antag-2: 13

Results for N#Cc1ccc2nc(-c3ccc(CN4CCC5(CC4)CNc4ccccc45)cc3)c(-c3ccccc3)nc2c1 ?
TAAR1 agonist: 0; TAAR1 antag: 19

How did COc1ccccc1-c1c(C)nn2c(N3CCN(c4ccccc4OC)CC3)cc(C)nc12 do in these assays?
CHO parental Ca: -9; OX1R antag-1: -16; GPR7 antagonist: -11; TAAR1 agonist: -1; TAAR1 antag: -1; OX1R antag-2: 6

How did CCOC(=O)C1=CCN(S(=O)(=O)c2ccc(C)cc2)C1c1ccccc1F (configuration not stated) do in these assays?
TAAR1 agonist: 3; TAAR1 antag: 11

How did COc1cc(CCc2ccccc2)c(C(=O)O)c(O)c1C/C=C(/C)CCC=C(C)C do in these assays?
CHO parental Ca: 46*; OX1R antag-1: 23; TAAR1 agonist: -1; TAAR1 antag: 53*; OX1R antag-2: 15

How did O=C(NNC(=O)c1ccc([N+](=O)[O-])cc1)c1ccncc1 do in these assays?
CHO parental Ca: 11; OX1R antag-1: 9; GPR7 antagonist: 5; TAAR1 agonist: 2; TAAR1 antag: 1; OX1R antag-2: 70*

How did Cc1ccc(N2CCN(C(CCc3ccccc3)C(=O)Nc3c(C)cccc3C)CC2)cc1 (configuration not stated) do in these assays?
TAAR1 agonist: 2; TAAR1 antag: -8

What do the screens show for `COc1ccc2cc(CCNS(=O)(=O)c3c(C)cc(C)cc3C)c(=O)[nH]c2c1`?
CHO parental Ca: -9; OX1R antag-1: 11; GPR7 antagonist: 7; TAAR1 agonist: 0; TAAR1 antag: -18; OX1R antag-2: 76*

How did COc1ccccc1C(=O)OCC#CCSc1nnc(-c2cccc3ccccc23)o1 do in these assays?
CHO parental Ca: -11; OX1R antag-1: 18; TAAR1 agonist: 11; TAAR1 antag: 31; OX1R antag-2: 49*
